Laboratory results from ChEMBL document CHEMBL1123184, “Thromboxane synthetase inhibitors and antihypertensive agents. 2. N-[(1H-imidazol-1-yl)alkyl]-1H-isoindole-1,3(2H)-diones and N-[(1H-1,2,4-triazol-1-yl)alkyl]-1H-isoindole-1,3(2H)-diones as unique antihypertensive agents” (J Med Chem, 1986).
Values belong to the compound of their own block, whether it stands above or below them. The source made the active and inactive calls.

Key:
[1] = test system: Rattus norvegicus; test: Compound was tested for the antihypertensive activity in rats, after peroral administration of 100 mg/kg for 2 days (no. of rats=2); I=Inactive; type: functional, organism-based; set-up: dose 100 mg/kg
Procedure, shortened: (§1)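 Male 16-week-old Okamoto SHR (mean arterial pressure 170 ± 1.5 mmHg). Compound suspended in 2% preboiled starch (50 mg/mL) and given by gavage at 100 mg/kg, with 0.9% NaCl load 25 mL/kg. Second identical dose without saline 24 h later. Mean arterial pressure read 28 h after first dose. Active: one rat ≤116 mmHg or mean of two ≤122 mmHg.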

[2] = biological target: T1, Thromboxane-A synthase (Rattus norvegicus) (UniProt P49430); test: Inhibition of thromboxane formation in platelets at a concentration of 10e-4 M; type: functional
T1 sequence (whole entry): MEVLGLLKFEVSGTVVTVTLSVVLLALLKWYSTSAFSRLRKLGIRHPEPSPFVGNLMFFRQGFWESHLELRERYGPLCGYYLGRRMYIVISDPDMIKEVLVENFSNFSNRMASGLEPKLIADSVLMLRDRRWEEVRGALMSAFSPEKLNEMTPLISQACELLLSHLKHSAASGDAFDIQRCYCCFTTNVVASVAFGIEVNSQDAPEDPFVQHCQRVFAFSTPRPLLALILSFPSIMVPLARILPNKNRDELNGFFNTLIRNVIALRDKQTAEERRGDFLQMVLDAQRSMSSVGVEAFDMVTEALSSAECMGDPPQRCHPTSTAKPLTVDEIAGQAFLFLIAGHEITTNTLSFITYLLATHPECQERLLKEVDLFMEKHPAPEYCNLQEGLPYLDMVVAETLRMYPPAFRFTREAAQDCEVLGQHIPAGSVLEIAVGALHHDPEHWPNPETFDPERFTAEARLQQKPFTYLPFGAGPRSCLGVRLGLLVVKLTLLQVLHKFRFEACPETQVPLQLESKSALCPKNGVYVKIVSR
Procedure, shortened: (§2)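 SHR washed platelets (4.5–6.0 × 10^4/μL, Krebs phosphate pH 7.4) incubated 10 min at 37 °C with compound at 10^-4 M. Reaction stopped with citric acid on ice. TXB2 quantified by RIA, boiled-control blank subtracted, and percent inhibition of TXB2 formation calculated. Number of determinations given per value.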

[3] = test system: Rattus norvegicus; test: Compound was tested for the antihypertensive activity in rats, after peroral administration of 100 mg/kg for 2 days (no. of rats=2); A=Active; type: functional, organism-based; set-up: dose 100 mg/kg; procedure, shortened: as §1
[4] = biological target: T2, Thromboxane-A synthase (Rattus norvegicus, UniProt P49430); test: (§3) Compound was tested for the inhibition of thromboxane synthetase
T2 sequence (P49430 whole entry): T1 sequence (whole entry)
Procedure, shortened: (§4)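 Washed platelets from urethan-anesthetized SHR aged 19–24 weeks, in oxygenated Krebs phosphate buffer pH 7.4 at (4.5–6.0) × 10^4 platelets/μL. Incubated 10 min at 37 °C with compound, stopped with citric acid on ice. TXB2 measured by RIA; boiled-sample blank subtracted. IC50 read from percent inhibition vs log concentration plot; duplicate measurements.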

[5] = test system: Rattus norvegicus; test: Compound was tested for the antihypertensive activity in rats, after peroral administration of 100 mg/kg; I=Inactive; type: functional, organism-based; set-up: dose 100 mg/kg; procedure, shortened: as §1
[6] = biological target: T1, Thromboxane-A synthase (Rattus norvegicus); test: Inhibition of thromboxane formation (thromboxane synthetase) in platelets at 10e-4 M; type: functional; procedure, shortened: as §2
[7] = test system: Rattus norvegicus; test: Compound was tested for the antihypertensive activity in rats, after peroral administration of 100 mg/kg for 2 days (no. of rats=4); I=Inactive; type: functional, organism-based; set-up: dose 100 mg/kg; procedure, shortened: as §1
[8] = biological target: T2, Thromboxane-A synthase; test: as §3; type: functional; procedure, shortened: as §4
[9] = test system: Rattus norvegicus; test: Compound was tested for the antihypertensive activity in rats, after peroral administration of 100 mg/kg for 2 days (no. of rats=3); A=Active; type: functional, organism-based; set-up: dose 100 mg/kg; procedure, shortened: as §1
[10] = test system: Rattus norvegicus; test: Compound was tested for the antihypertensive activity in rats, after peroral administration of 100 mg/kg for 2 days (no. of rats=3); I=Inactive; type: functional, organism-based; set-up: dose 100 mg/kg; procedure, shortened: as §1
[11] = test system: Rattus norvegicus; test: Compound was tested for the antihypertensive activity in rats, after peroral administration of 100 mg/kg; A=Active; type: functional, organism-based; set-up: dose 100 mg/kg; procedure, shortened: as §1
[12] = test system: Rattus norvegicus; test: Compound was tested for the antihypertensive activity in rats, after peroral administration of 100 mg/kg for 2 days (no. of rats=2); a=Active; type: functional, organism-based; set-up: dose 100 mg/kg; procedure, shortened: as §1

Compound: Cc1nccn1CCCN1C(=O)c2ccccc2C1=O
Activity [1]: inactive
inhibition [2]: 36%

Compound: Cc1cccc2c1C(=O)N(CCCCn1ccnc1)C2=O
Activity [3]: Active
inhibition [2]: 100%
IC50 [4]: 2 µM

Compound: O=C1c2ccc(Cl)c(Cl)c2C(=O)N1CCCn1cncn1
Activity [5]: inactive
inhibition [6]: 73%

Compound: Cc1cn(CCCN2C(=O)c3ccccc3C2=O)cn1
Activity [1]: inactive
inhibition [2]: 68%

Compound: CC(CCn1cncn1)N1C(=O)c2ccccc2C1=O (stereo unspecified)
Activity [7]: inactive
inhibition [2]: 47%

Compound: O=C1c2ccccc2C(=O)N1CCCCCCCCCCn1ccnc1
Activity [5]: inactive
inhibition [6]: 92%
IC50 [8]: 100 nM

Compound: O=C1c2ccccc2C(=O)N1CCCCCn1ccnc1
Activity [3]: Active
inhibition [2]: 92%
IC50 [4]: 6 µM

Compound: O=C1c2ccccc2C(=O)N1CCCn1cncn1
Activity [3]: Active
inhibition [2]: 64%

Compound: O=C1c2ccccc2C(=O)N1CCCCCn1cncn1
Activity [3]: Active
inhibition [2]: 79%

Compound: O=C1c2ccccc2C(=O)N1CC#CCn1ccnc1
Activity [11]: Active
inhibition [6]: 100%

Compound: O=C1c2ccc(Cl)c(Cl)c2C(=O)N1CCCCn1ccnc1
Activity [5]: inactive
inhibition [6]: 100%

Compound: O=C1c2ccccc2C(=O)N1CCCCn1ccnc1
Activity [3]: Active
inhibition [2]: 99%
IC50 [4]: 2 µM

Compound: O=C1c2ccccc2C(=O)N1C/C=C/Cn1ccnc1
Activity [3]: Active
inhibition [2]: 85%

Compound: O=C1c2ccccc2C(=O)N1CCCCn1cncn1
inhibition [2]: 70%

Compound: O=C1c2cccc(Br)c2C(=O)N1CCCn1cncn1
Activity [5]: inactive
inhibition [6]: 76%

Compound: O=C1c2ccccc2C(=O)N1CCn1cncn1
Activity [12]: Active
inhibition [2]: 0%

Compound: O=C1c2ccccc2C(=O)N1CCn1ccnc1
Activity [3]: Active
inhibition [2]: 20%

Compound: Cc1nccn1CCCCN1C(=O)c2ccccc2C1=O
Activity [7]: inactive
inhibition [2]: 22%

Compound: O=C1c2ccc(Cl)c(Cl)c2C(=O)N1CCCn1ccnc1
Activity [5]: inactive
inhibition [6]: 100%
IC50 [8]: 400 nM

Second part, led by results:

inhibition [2]: 0%
Compound: CCc1nccn1CCCN1C(=O)c2ccccc2C1=O
Activity [1]: inactive

inhibition [2]: 94%
Compound: CC(CCn1ccnc1)N1C(=O)c2ccccc2C1=O (stereo unspecified)
Activity [9]: Active

inhibition [2]: 94%
IC50 [4]: 5 µM
Compound: O=C1c2ccccc2C(=O)N1CCCn1ccnc1
Activity [3]: Active

inhibition [6]: 89%
Compound: CC(CCn1ccnc1)N1C(=O)c2cccc(Br)c2C1=O (stereo unspecified)
Activity [5]: inactive

inhibition [2]: 100%
IC50 [4]: 4 µM
Compound: Cc1cccc2c1C(=O)N(CCCn1ccnc1)C2=O
Activity [10]: inactive

inhibition [2]: 86%
Compound: Cc1cn(CCCCN2C(=O)c3ccccc3C2=O)cn1
Activity [10]: inactive

inhibition [6]: 100%
IC50 [8]: 1000 nM
Compound: O=C1c2cccc(Br)c2C(=O)N1CCCCn1ccnc1
Activity [11]: Active

inhibition [2]: 57%
Compound: O=C1c2ccccc2C(=O)N1CCCCn1ccnc1-c1ccccc1
Activity [10]: inactive

inhibition [6]: 100%
Compound: O=C1c2cccc(Cl)c2C(=O)N1CCCCn1ccnc1
Activity [11]: Active

inhibition [6]: 100%
IC50 [8]: 200 nM
Compound: O=C1c2ccccc2C(=O)N1CCCCCCCCn1ccnc1
Activity [5]: inactive

inhibition [2]: 65%
Compound: CCc1nccn1CCCCN1C(=O)c2ccccc2C1=O
Activity [1]: inactive

inhibition [6]: 100%
IC50 [8]: 1500 nM
Compound: O=C1c2ccccc2C(=O)N1CCCCCCn1ccnc1
Activity [11]: Active

inhibition [6]: 87%
IC50 [8]: 600 nM
Compound: O=C1c2cccc(Br)c2C(=O)N1CCCCCn1ccnc1
Activity [5]: inactive

inhibition [6]: 92%
Compound: O=C1c2cccc(Cl)c2C(=O)N1CCCn1ccnc1
Activity [11]: Active
